This note sets out measurements from PubChem BioAssay.

The nature of assay [1]: OD615 S. cerevisiae growth inhibition, permissive medium, pilot counter-assay, permissive growth control for S. cerevisiae lifespan shortening project (AID 705;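 active = growth inhibition above 25% in both replicates, a cutoff set 3 SD above the mean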). Conditions: OD615, 24 h, at 10 µM, active compounds read high. In outline:
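System: engineered DeaD yeast; Medium: permissive raffinose/galactose medium; Compound dosing: 10 µM single dose, 0.25% DMSO; Incubation: 4 h cell pre-growth, 24 h exposure at 30 °C; Technique: OD at 615 nm; Evaluation: growth inhibition from lowered OD615 after 24 h.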

Assay [2] can be described thus: Restrictive medium S. cerevisiae growth inhibition, OD615, pilot screen of yeast lifespan reduction project, restrictive growth control (AID 706;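 active = growth inhibition above a set limit, 3 SD over mean compound inhibition, in both replicates, cut at about 43% in these data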;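 note: modified DeaD lifespan yeast strain shifted to restrictive glucose medium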). Conditions: OD615, 48 h, at 10 µM, active compounds read high. The gist of the method: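 Material: modified S. cerevisiae; buffer or medium: CSMM-D glucose medium; doses: one concentration, 10 µM final, 0.25% DMSO; incubation: 48 h compound exposure at 30 °C; detection: optical density at 615 nm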

The nature of assay [3]: viability gain of MRP-1-high H69AR cells under doxorubicin, pilot screen, MRP-1 activator project, CellTiter-Glo, duplicate (AID 807;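 active = viability increase at or above a cutoff of the median across tested compounds plus 3 SD, cut at about 8.5% in these data, passing the limit was not always enough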;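 note: compound pretreatment 18-22 h then 72 h combined with doxorubicin; 0% = doxorubicin alone and 100% = vehicle without doxorubicin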). Conditions: H69AR viability with doxorubicin, CellTiter-Glo luminescence; at 10 µM; active compounds read high. (In ATP-based viability assays light output follows the ATP content of the culture.)
Assay [4] is described as follows: growth suppression of beta-catenin knockout HCT116, pilot screen, human colon tumor cells (AID 823;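 active = cell viability at or below a set limit in both duplicate runs, the limit being the all-compound median minus 4 SD, cut at about 23% in these data, passing the limit was not always enough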;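 note: 0% = wells killed by 20 µM Hyamine and 100% = untreated DMSO cell wells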). Conditions: CellTiter-Glo, 60 h, at 10 µM, active compounds read low.
Assay [5] is described as follows: growth suppression of PTEN-deleted HCT116, pilot screen, cell-based, HCT116 clonal line, CellTiter-Glo (AID 824;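 active = viability at or below 27.92% in each of two runs, the all-compound median minus 4 SD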;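 note: 0% = 20 µM Hyamine control and 100% = vehicle cell control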). Conditions: 60 h, at 10 µM, active compounds read low.
Assay [6] is described as follows: inhibitors of the yeast RAM network, pilot screen, dse1pr::URA3 reporter, 5-FOA selection (AID 869).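 Note: 0% = DMSO wells with no growth and 100% = 10 µM 1-NA-PP1 with full growth; RAM network block rescues cells from 5-FOA so hits raise OD615 growth.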 Conditions: S. cerevisiae dse1pr::URA3 5-FOA growth, OD615, 2 d; at 10 µM; active compounds read high; strain carries analog-sensitive mutant Cbk1 kinase.
Assay [7] in a line: RAM signaling pathway blockade in yeast – S. cerevisiae, Pdr1DBD-CYC8 efflux-inhibited sensitized strain, primary screen (AID 1298;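 active = RAM network inhibition above 8.4% in each of two replicates, 3 SD over the compound average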;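 note: 0% = DMSO untreated cells without growth and 100% = 10 µM 1-NA-PP1 full growth; higher means more yeast growth rescued from 5-FOA killing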). Conditions: S. cerevisiae cbk1-as DSE1-URA3 strain, 5-FOA growth OD615, 2 d; at 50 µM; active compounds read high.

The structures appear in SMILES notation. Unmarked numbers belong to inactive results. Results filed as inconclusive are left out. The source made the active and inactive calls.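 Rule for the calls, unless noted: active = inhibition over a set limit, the all-compound mean plus 3 SD, in both replicate runs; inconclusive = over that limit in just one replicate run; inactive = at or under that limit in both runs.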

In the case of `Cc1cccn2c(=O)c3cc(C(=O)NCCCN4CCOCC4)n(C)c3nc12`, the values for the growth inhibition in assay [1] and in assay [2] were -4.96% and -3.14%, respectively. The viability increase in assay [3] is 0.44%. The viability in assay [4] and in assay [5] was 93.1% in each case. The inhibition (usually the change of the read-out against control, counted positive when it falls) in assay [6] is 1.06%. Further, the RAM network inhibition in assay [7] is 0.37%.
On to `Cc1ccc(C)c2c1sc(=NC(=O)CN1C(=O)CCC1=O)n2C`, for which the growth inhibition is -15% in assay [1] and -2.54% in assay [2]. Also, the viability increase in assay [3] was -1.69%. Besides, the viability (in general, a read-out of living cells in per cent, often relative to untreated cells) was 88% in assay [4] and 83.2% in assay [5]. For the same molecule, the inhibition in assay [6] was 2.84%. Moreover, in assay [7], the RAM network inhibition is 5.96%.
With `Cc1onc(-c2ccccc2Cl)c1C(=O)OCN1C(=O)c2ccccc2C1=O`, the results for the growth inhibition in assay [1] and in assay [2] were -16.8% and -12.5%, respectively. Further, the viability increase in assay [3] was -2.89%. For the same molecule, the viability in assay [4] is 90%; in assay [5], 99%. In assay [6], the inhibition was 0.93%. The RAM network inhibition in assay [7] is 5.34%.
As to `CC1=CS/C(=C(/C#N)C(=O)N2CCOCC2)N1c1ccccc1`, the results for the growth inhibition in assay [1] and in assay [2] were -2.33% and 1.7%, respectively. Moreover, the viability increase in assay [3] was -1.17%. Besides, the viability is 94.2% in assay [4] and 94.7% in assay [5]. Further, the inhibition in assay [6] is 0.255%. Further, the RAM network inhibition in assay [7] was 0.92%.
With `Cc1ccc(-c2nc(CS(=O)(=O)CC(=O)N3CC(C)CC(C)C3)c(C)o2)cc1` (stereo unspecified), the figures for the growth inhibition in assay [1] and in assay [2] were 0.15% and 4.4%, respectively. Also, the viability increase in assay [3] was -2.57%. Further, the viability is 58% in assay [4] and 72.8% in assay [5]. The inhibition in assay [6] was 1.93%. In addition, in assay [7], the RAM network inhibition was 3.8%.
Regarding `Cc1ccc2oc3c(c(=O)c2c1)C(c1cccc(O)c1)N(c1ccccn1)C3=O` (stereo unspecified), the results for the growth inhibition in assay [1] and in assay [2] were -2.51% and -0.22%, respectively. The viability increase in assay [3] was -2.59%. Also, the viability in assay [4] is 79.4%; in assay [5] it was 68.2%. Moreover, in assay [6], the inhibition is 1.81%. Also, in assay [7], the RAM network inhibition was 4.84%.
In the case of `Cn1c(Cn2c(=O)sc3ccccc32)nnc1SCC(=O)N1CCOCC1`, the values for the growth inhibition in assay [1] and in assay [2] were -13.2% and -28%, respectively. In addition, the viability increase in assay [3] is -1.17%. Also, the viability in assay [4] is 103%; in assay [5], 99.2%. Also, in assay [6], the inhibition is 2.92%. Moreover, the RAM network inhibition in assay [7] is 3.55%.
For `Cc1ccc(Cc2c(C)nc3nc(SCC(=O)NCc4ccco4)nn3c2C)cc1`, the results for the growth inhibition in assay [1] and in assay [2] were 10.4% and 12.9%, respectively. Besides, in assay [3], the viability increase is -6.46%. The viability in assay [4] was 13.2% (active); in assay [5] it was 10.9% (active). Further, the inhibition in assay [6] was 0.455%. Further, in assay [7], the RAM network inhibition was 5.24%.
For the molecule `N#Cc1nc(-c2ccccc2Cl)oc1NCC1CCCO1` (stereo unspecified), the growth inhibition in assay [1] is -2.88%; in assay [2] it was 8.84%. Moreover, in assay [3], the viability increase was 0.31%. The figures for the viability in assay [4] and in assay [5] were 91.1% and 86.8%, respectively. For the same molecule, the inhibition in assay [6] is 1.48%. In addition, the RAM network inhibition in assay [7] was 1.33%.
Take `c1coc(Cn2c(SCc3nc4ccccc4[nH]3)nnc2-c2cccs2)c1`: the growth inhibition in assay [1] is 0.98%; in assay [2] it was 21.3%. Also, the viability increase in assay [3] was -1.17%. In addition, the viability in assay [4] is 93%; in assay [5], 89.8%. The inhibition in assay [6] is 3.64%. The RAM network inhibition in assay [7] is 1.24%.
Regarding `CCN(CC)CCOc1ccc(Br)cc1`, the growth inhibition in assay [1] is -12.9%; in assay [2], -12.2%. For the same molecule, the viability increase in assay [3] was -0.72%. Besides, the viability in assay [4] is 90.1%; in assay [5], 103%. The inhibition in assay [6] was 1.24%. Further, in assay [7], the RAM network inhibition was 1.1%.
In the case of `Cn1nnnc1SCC(=O)c1ccco1`, the growth inhibition in assay [1] was -7.91%; in assay [2], -1%. Further, the viability increase in assay [3] is -3.23%. In addition, the results for the viability in assay [4] and in assay [5] were 103% and 105%, respectively. The inhibition in assay [6] was 1.83%. The RAM network inhibition in assay [7] was -0.17%.
Consider `CCCCCn1c(CNC(=O)c2cccs2)nc2ccccc21`, for which the growth inhibition in assay [1] was -5.02%; in assay [2] it was 3.4%. For the same molecule, in assay [3], the viability increase was -2.58%. Besides, the viability in assay [4] was 90.8%; in assay [5], 94%. For the same molecule, the inhibition in assay [6] is 0.42%. Moreover, the RAM network inhibition in assay [7] is 3.16%.
Turning to `Cc1ccc(S(=O)(=O)N2CCN(C(=O)CSc3nnc(C)s3)C2)cc1`, the growth inhibition in assay [1] was -14.3%; in assay [2] it was -10.7%. The viability increase in assay [3] is -1.75%. Moreover, the viability is 91.9% in assay [4] and 87.3% in assay [5]. In assay [6], the inhibition was 1.31%. In addition, in assay [7], the RAM network inhibition is -0.22%.
As to `Cn1cccc1Cc1nnc(SCC(=O)NC2CCCCC2)n1CCc1ccccc1`, the values for the growth inhibition in assay [1] and in assay [2] were 9.32% and 23.6%, respectively. In addition, the viability increase in assay [3] was -2.17%. For the same molecule, the viability in assay [4] is 79.6%; in assay [5], 81.5%. For the same molecule, in assay [6], the inhibition was 1.58%. Further, the RAM network inhibition in assay [7] was 8.9%.
As to `Cc1ccc(S(=O)(=O)NCC(=O)N2CCOCC2)cc1`, the values for the growth inhibition in assay [1] and in assay [2] were -3.62% and -10.3%, respectively. The viability increase in assay [3] was -1.57%. Besides, the figures for the viability in assay [4] and in assay [5] were 103% and 109%, respectively. In addition, the inhibition in assay [6] is -0.085%. Also, the RAM network inhibition in assay [7] is 0.68%.
Consider `CCOC(=O)N1CCN(C(=O)C2CC(c3ccc(F)cc3)=NO2)CC1` (stereo unspecified), for which the growth inhibition in assay [1] was -5.22%; in assay [2], -10.9%. Moreover, the viability increase in assay [3] was 1.33%. Moreover, the viability in assay [4] is 104%; in assay [5], 108%. In addition, in assay [6], the inhibition was 0.815%. The RAM network inhibition in assay [7] is 2.2%.
In the case of `CCN(CCNS(=O)(=O)c1ccc2[nH]c(=O)sc2c1)c1ccccc1`, the results for the growth inhibition in assay [1] and in assay [2] were 0.725% and 13%, respectively. Moreover, the viability increase in assay [3] is -1.31%. In addition, the viability is 99% in assay [4] and 87.6% in assay [5]. Further, the inhibition in assay [6] is 0.01%. Moreover, the RAM network inhibition in assay [7] was 2.83%.
On to `N#CCCN1CCN(S(=O)(=O)c2ccc(S(=O)(=O)NCC3CCCO3)cc2)CC1` (stereo unspecified), for which the growth inhibition in assay [1] is -1.2%; in assay [2], 5.28%. Moreover, in assay [3], the viability increase is 0.55%. The viability was 105% in assay [4] and 104% in assay [5]. For the same molecule, the inhibition in assay [6] is 0.51%. The RAM network inhibition in assay [7] was -2.15%.
On to `COCCN(C(=O)Nc1ccccc1)C(C)c1cccnc1` (stereo unspecified), for which the figures for the growth inhibition in assay [1] and in assay [2] were 9.6% and -1.42%, respectively. Moreover, in assay [3], the viability increase was -2.41%. Moreover, the viability in assay [4] was 93.5%; in assay [5] it was 97.5%. The inhibition in assay [6] is 1.54%. In assay [7], the RAM network inhibition is -1.08%.
In the case of `Cc1c(NC(=O)Oc2ccccc2)sc(=S)n1C`, the growth inhibition is 14.5% in assay [1] and 34.4% in assay [2]. For the same molecule, in assay [3], the viability increase was -3.22%. Besides, the viability in assay [4] was 102%; in assay [5], 98.2%. Besides, the inhibition in assay [6] is 1.32%. Also, in assay [7], the RAM network inhibition was 0.99%.
As for `Clc1ccc(-n2ncc3c(NCC4CCCO4)ncnc32)cc1` (stereo unspecified), the growth inhibition in assay [1] is -7.04%; in assay [2] it was -19.4%. Also, the viability increase in assay [3] is -5.71%. The figures for the viability in assay [4] and in assay [5] were 37.6% and 37.2%, respectively. The inhibition in assay [6] is 0.57%. Moreover, in assay [7], the RAM network inhibition was 8.53%.
For the molecule `Clc1ccccc1N1CCN(c2ncnc3nc[nH]c23)CC1`, the growth inhibition was 7.42% in assay [1] and -4.18% in assay [2]. Besides, in assay [3], the viability increase is -1.4%. Besides, the results for the viability in assay [4] and in assay [5] were 95% and 95.7%, respectively. Further, the inhibition in assay [6] was 4.08%. Moreover, the RAM network inhibition in assay [7] was 5.77%.
